ChEMBL document CHEMBL1137400, “Dopamine/serotonin receptor ligands. 13: Homologization of a benzindoloazecine-type dopamine receptor antagonist modulates the affinities for dopamine D(1)-D(5) receptors” (J Med Chem, 2006)
Calls of active or inactive are those of the source. The rule behind the calls is not given here.

How the values were obtained:
D(1A) dopamine receptor [1] = biological target: T1, D(1A) dopamine receptor (Homo sapiens, UniProt P21728); assay: Displacement of [3H]SCH 23390 from human D1 dopamine receptor expressed in HEK293 cells; format: cell-based
Procedure, shortened: (§1)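 Human cloned receptors stably expressed: D1 in HEK293 cells with [3H]SCH 23390, and D4.4 in CHO cells with [3H]spiperone. Radioligand displacement was run in 96-well format, incubated 90 min at 27 °C and stopped by rapid filtration. At least two independent experiments, each in triplicate. Ki was calculated from IC50 by Cheng–Prusoff. "No activity" means under 70% displacement at 10^-5 M.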

D(1A) dopamine receptor [2] = biological target: T1, D(1A) dopamine receptor; assay: Activity at human D1 dopamine receptor expressed in HEK293 cells by calcium fluorescence assay; format: functional, cell-based
Procedure, shortened: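 Human D1 stably expressed in HEK293 cells. Intracellular Ca2+ was read by fluorescence. Compounds were first checked for any Ca2+ rise on their own, then tested for concentration-dependent suppression of the signal induced by the agonist SKF 38393. Ki was taken from the sigmoidal inhibition curve. Means of three experiments of six values each (±SEM), or of two experiments.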

D(2) dopamine receptor [3] = biological target: T2, D(2) dopamine receptor (Homo sapiens, UniProt P14416); assay: Displacement of [3H]spiperone from human D2L dopamine receptor expressed in CHO cells; format: cell-based
Procedure, shortened: (§2)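 Human D2L or D3 receptors stably expressed in CHO cells; [3H]spiperone displacement in 96-well format. Incubation 90 min at 27 °C, ended by rapid filtration. IC50 was converted to Ki by Cheng-Prusoff. At least two independent experiments, each run in triplicate.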

D(1B) dopamine receptor [4] = biological target: T3, D(1B) dopamine receptor (Homo sapiens, UniProt P21918); assay: Activity at human D5 dopamine receptor expressed in HEK293 cells by calcium fluorescence assay; format: functional, cell-based
D(3) dopamine receptor = D(3) dopamine receptor (Homo sapiens, UniProt P35462); assay: Displacement of [3H]spiperone from human D3 receptor expressed in CHO cells; format: cell-based; procedure, shortened: as §2
D(4) dopamine receptor = biological target: T4, D(4) dopamine receptor (Homo sapiens, UniProt P21917); assay: (§3) Displacement of [3H]spiperone from human D4 dopamine receptor expressed in CHO cells; format: cell-based; procedure, shortened: as §1
T4 sequence (P21917 whole entry): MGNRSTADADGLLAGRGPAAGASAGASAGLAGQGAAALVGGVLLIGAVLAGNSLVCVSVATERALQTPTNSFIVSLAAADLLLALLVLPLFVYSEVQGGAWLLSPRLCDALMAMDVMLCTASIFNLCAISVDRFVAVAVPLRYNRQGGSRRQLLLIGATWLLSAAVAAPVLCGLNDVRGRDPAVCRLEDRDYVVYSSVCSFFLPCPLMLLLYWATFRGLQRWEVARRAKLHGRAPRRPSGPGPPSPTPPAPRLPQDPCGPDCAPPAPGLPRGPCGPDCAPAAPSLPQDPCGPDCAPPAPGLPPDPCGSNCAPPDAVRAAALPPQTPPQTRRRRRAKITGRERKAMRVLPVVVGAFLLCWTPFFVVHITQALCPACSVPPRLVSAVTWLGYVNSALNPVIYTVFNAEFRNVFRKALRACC

D(1B) dopamine receptor [5] = biological target: T3, D(1B) dopamine receptor; assay: Displacement of [3H]SCH 23390 from human D5 dopamine receptor expressed in HEK293 cells; format: cell-based
Procedure, shortened: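 Radioligand binding with [3H]SCH 23390 on human D5 stably expressed in HEK293 cells, in 96-well format. Incubation 90 min at 27 °C, stopped by rapid filtration. Ki was calculated from IC50 by Cheng-Prusoff. At least two independent experiments, each in triplicate.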

D(2) dopamine receptor [6] = biological target: T2, D(2) dopamine receptor; assay: Activity at human D2L dopamine receptor expressed in HEK293 cells by calcium fluorescence assay; format: functional, cell-based
[7] = biological target: T5, D(4) dopamine receptor (Homo sapiens) (UniProt P21917); assay: as §3; format: cell-based; procedure, shortened: as §1
T5 sequence (whole entry): T4 sequence (P21917 whole entry)

D(3) dopamine receptor, sequence (P35462 whole entry): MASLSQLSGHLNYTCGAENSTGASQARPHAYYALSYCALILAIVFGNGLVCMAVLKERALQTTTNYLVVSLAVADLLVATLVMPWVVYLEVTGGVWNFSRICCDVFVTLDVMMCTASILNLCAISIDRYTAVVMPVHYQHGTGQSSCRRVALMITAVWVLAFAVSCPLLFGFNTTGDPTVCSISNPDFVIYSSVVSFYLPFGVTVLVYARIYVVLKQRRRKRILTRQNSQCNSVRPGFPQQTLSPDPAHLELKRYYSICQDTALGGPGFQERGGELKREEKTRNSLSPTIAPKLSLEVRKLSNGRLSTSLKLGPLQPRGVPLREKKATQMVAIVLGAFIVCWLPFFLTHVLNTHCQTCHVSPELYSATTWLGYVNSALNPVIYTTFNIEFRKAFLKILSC
T3 sequence (P21918 whole entry): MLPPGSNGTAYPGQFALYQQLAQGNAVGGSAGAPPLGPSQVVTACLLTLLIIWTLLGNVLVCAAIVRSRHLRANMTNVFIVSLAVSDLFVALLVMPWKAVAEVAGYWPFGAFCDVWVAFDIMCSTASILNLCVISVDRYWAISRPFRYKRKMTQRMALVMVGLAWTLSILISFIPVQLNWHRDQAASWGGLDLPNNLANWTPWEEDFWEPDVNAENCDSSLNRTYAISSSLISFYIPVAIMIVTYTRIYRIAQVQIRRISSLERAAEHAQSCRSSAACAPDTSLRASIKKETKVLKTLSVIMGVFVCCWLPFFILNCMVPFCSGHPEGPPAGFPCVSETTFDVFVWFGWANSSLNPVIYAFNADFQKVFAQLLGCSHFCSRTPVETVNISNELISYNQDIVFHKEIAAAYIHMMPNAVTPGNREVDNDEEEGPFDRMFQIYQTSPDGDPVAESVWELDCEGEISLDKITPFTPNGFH
T2 sequence (P14416 whole entry): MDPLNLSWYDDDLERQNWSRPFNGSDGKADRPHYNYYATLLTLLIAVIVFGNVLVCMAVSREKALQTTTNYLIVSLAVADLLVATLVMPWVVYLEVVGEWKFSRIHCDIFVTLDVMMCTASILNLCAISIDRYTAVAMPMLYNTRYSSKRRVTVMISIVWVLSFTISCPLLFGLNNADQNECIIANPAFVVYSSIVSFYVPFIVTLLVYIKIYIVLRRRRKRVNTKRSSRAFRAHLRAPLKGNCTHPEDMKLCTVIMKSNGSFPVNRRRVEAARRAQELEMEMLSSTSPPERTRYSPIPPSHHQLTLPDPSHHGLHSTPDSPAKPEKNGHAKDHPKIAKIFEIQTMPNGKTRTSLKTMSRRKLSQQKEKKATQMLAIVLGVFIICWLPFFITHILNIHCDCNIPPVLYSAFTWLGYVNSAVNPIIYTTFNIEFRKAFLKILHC
T1 sequence (P21728 whole entry): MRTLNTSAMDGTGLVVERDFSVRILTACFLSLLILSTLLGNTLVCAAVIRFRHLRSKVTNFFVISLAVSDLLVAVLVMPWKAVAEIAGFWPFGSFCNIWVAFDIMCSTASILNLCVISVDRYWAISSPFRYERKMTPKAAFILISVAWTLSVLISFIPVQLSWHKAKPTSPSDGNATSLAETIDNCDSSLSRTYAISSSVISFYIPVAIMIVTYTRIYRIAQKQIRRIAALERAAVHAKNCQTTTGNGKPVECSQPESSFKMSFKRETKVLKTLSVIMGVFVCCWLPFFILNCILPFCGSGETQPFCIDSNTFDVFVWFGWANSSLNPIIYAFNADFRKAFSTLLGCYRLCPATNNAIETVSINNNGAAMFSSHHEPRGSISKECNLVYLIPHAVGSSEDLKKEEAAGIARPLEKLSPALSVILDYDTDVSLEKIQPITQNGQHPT

Row | Ki (D(3) dopamine receptor) | Ki (D(4) dopamine receptor) | Activity (D(1A) dopamine receptor [1]) | Activity (D(1A) dopamine receptor [2]) | Activity (D(2) dopamine receptor [3]) | Activity (D(1B) dopamine receptor [4]) | Activity (D(3) dopamine receptor) | Activity [7] | Activity (D(1B) dopamine receptor [5]) | Activity (D(2) dopamine receptor [6]) | Compound | Ki (D(1A) dopamine receptor [1]) | Ki (D(1A) dopamine receptor [2]) | Ki (D(2) dopamine receptor [3]) | Ki (D(1B) dopamine receptor [4]) | Ki (D(1B) dopamine receptor [5]) | Ki (D(2) dopamine receptor [6])
1 | 521 nM | 184 nM | – | – | – | – | – | – | – | – | CN1CCCc2c([nH]c3ccccc23)Cc2ccccc2CC1 | 163 nM | 304 nM | 143 nM | 71.6 nM | 92 nM | 38 nM
2 | – | – | inactive | inactive | inactive | inactive | inactive | inactive | inactive | inactive | c1ccc2c(c1)CCCN1CCc3c([nH]c4ccccc34)C21 (centres undefined) | – | – | – | – | – | –
3 | – | – | inactive | inactive | inactive | inactive | inactive | inactive | inactive | inactive | c1ccc2c(c1)CCN1CCCc3c([nH]c4ccccc34)C21 (centres undefined) | – | – | – | – | – | –
4 | 25.9 nM | 108 nM | – | – | – | – | – | – | – | – | CN1CCc2ccccc2Cc2[nH]c3ccccc3c2CC1 | – | – | – | – | – | –

Row | Compound | Ki (D(3) dopamine receptor) | Ki (D(4) dopamine receptor) | Activity (D(1A) dopamine receptor [1]) | Activity (D(1A) dopamine receptor [2]) | Activity (D(2) dopamine receptor [3]) | Activity (D(1B) dopamine receptor [4]) | Activity (D(3) dopamine receptor) | Activity [7] | Activity (D(1B) dopamine receptor [5]) | Activity (D(2) dopamine receptor [6]) | Ki (D(1A) dopamine receptor [1]) | Ki (D(1A) dopamine receptor [2]) | Ki (D(2) dopamine receptor [3]) | Ki (D(1B) dopamine receptor [4]) | Ki (D(1B) dopamine receptor [5]) | Ki (D(2) dopamine receptor [6])
5 | CN1CCCc2ccccc2Cc2[nH]c3ccccc3c2CC1 | 278 nM | 98.4 nM | – | – | – | – | – | – | – | – | 2.2 nM | 2.8 nM | 14.5 nM | 2.8 nM | 0.61 nM | 1.5 nM
